# Results from ChEMBL document CHEMBL4513216, “Probing the Open Global Health Chemical Diversity Library for Multistage-Active Starting Points for Next-Generation Antimalarials” (ACS Infect Dis, 2020).
# Experiment: Toxicity liver stage against HepG2, at 10uM
# Format: cell-based
# Set-up: test concentration 10 uM, cell line HepG2-A16-CD81EGFP
# Details: human, HepG2-A16-CD81EGFP cells; read-out: INHIBITION
# In short: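 Uninfected HepG2-A16-CD81EGFP cells, 3 × 10^3 per well, 1536-well, plated on prespotted compound at 10 μM final, parasite-free screening media added to match infected plates; puromycin 10 μM positive, DMSO 0.5% negative; run in parallel with 48 h PbLuc assay at 37 °C, 5% CO2; viability by CellTiter-Glo luminescence, normalized to controls.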
row,Compound,cytotoxicity at 10 µM [%]
1,CNC(=O)CCOC(=O)c1cccc(-n2ccc(C(F)(F)F)n2)c1,-41.9
2,Cc1ccc(C)c(CS(=O)(=O)Cc2ccn(C)c(=O)c2)c1,13.8
3,Cc1noc(CNc2cc3c(cc2Cl)OCCCO3)n1,-1.49
4,COc1ccc(CNC(=O)NCc2ccc(C)cc2)cn1,-5.63
5,COC1CCN(CCNC(=O)NC(C)c2ccc(F)c(F)c2)CC1 (configuration not stated),9.88
6,CCN(C)CC(=O)N1CCN(Cc2ccccc2)[C@@H]2CS(=O)(=O)C[C@@H]21,-5.18
7,Cc1cnn(CCNCC(=O)Nc2ccc(Cl)cn2)c1,1.93
8,O=C(c1cc(Cl)ccc1OC1CCN(C2CCCC2)CC1)N1CC(O)C1,-16.2
9,O=C(Nc1ccc(F)cc1)N1C[C@@H]2C[C@H](C(=O)N3CCOCC3)[C@H](C1)O2,3.41
10,Cn1nnc2c1C(COCC1CC1)CN(C(=O)Cc1cccs1)C2 (configuration not stated),3.88
11,O=C(CC1CCN(c2cccnn2)CC1)Nc1cccnc1,3.72
12,CCNc1nc2cn(-c3ccc(OC(F)(F)F)cc3)c(=O)c-2c[nH]1,11.8
13,CN(C)CC1(O)CCCN(c2nc(-c3ccccc3)no2)CC1 (configuration not stated),-4.6
14,Cc1cc(NC(=O)CNC2CCc3ncnn3C2)on1 (configuration not stated),6.47
15,CC(=O)N1N=C(c2ccccc2)OC1C(=O)NCCc1ccc(C)cc1 (configuration not stated),0.0915
16,Cn1c(C(N)=O)cc2c1CN(C(=O)C1CC(=O)N(C(C)(C)C)C1)CC2 (configuration not stated),-49.6
17,O=C1C(NS(=O)(=O)c2cc(F)cc(F)c2)CCN1Cc1ccccc1 (configuration not stated),-10
18,Cc1nc(-c2cccc(N3CCC(NC4CCSC4)CC3)c2)cs1 (configuration not stated),2.86
19,CN1CCC2(CCN(Cc3nccs3)CC2)C1=O,-3.03
20,CC(C)c1nccn1C1CCCN(C(=O)c2cccc3[nH]ncc23)C1 (configuration not stated),-0.35
21,CCOC(=O)c1n[nH]cc1CN1CCOC(Cc2ccccc2)C1 (configuration not stated),-5.35
22,CC(Cn1cnc2cn(C)nc2c1=O)Oc1cccnc1 (configuration not stated),-11.7
23,O=C(NCC1(c2ccc(F)cc2)CCCC1)N1CCOC(CO)C1 (configuration not stated),0.323

row,Compound,cytotoxicity at 10 µM [%]
1,COC(=O)c1ccc(Cl)c(NS(=O)(=O)c2cn(C)cn2)c1,11.9
2,Cc1ccc(CN2C[C@@H]3CCN(Cc4cccnc4)C(=O)[C@H]3C2)s1,0.434
3,Cc1ccc(S(=O)(=O)NCCNC(=O)c2ccoc2)cc1C,-3.26
4,O=C(c1ccc(Cl)cc1)N1CCC(N2CCCCC2=O)CC1,7.3
5,Cn1cc(CN2CCn3cnc(COCC4CC4)c3C2)cn1,3.71
6,CCN1CC2(CC1=O)CN(C(=O)NC(C)C)CCN(C(=O)NC(C)C)C2,-1.73
7,CCc1cnc(CN(C(C)=O)C2CCN(CC(=O)N3CCCC3)C2)o1 (configuration not stated),-6.63
8,Cc1nnc2ccc(N3CCN(CCc4ccccn4)CC3)nn12,-8.76
9,Cn1nc(C2CCCN(Cc3ccc(F)c(F)c3)C2)c2nccnc21 (configuration not stated),-2.9
10,Cn1nccc1NC(=O)CN1CCc2sccc2C1,1.09
11,CC(=O)N1CCCC(C(=O)NCCc2nc(Cc3ccccc3)no2)C1 (configuration not stated),3.81
12,Cc1nc(NC2CCCC2)c2c(n1)c(C)nn2C,14.1
13,COCC1CCN(CCOc2ccc(C#N)cc2OC)CC1,4.11
14,CNC(=O)[C@@H]1C[C@@H](NC(=O)Cc2nonc2C)CN1Cc1sccc1C,-4.42
15,CCOc1ccc(CN2CCOCC2c2[nH]ncc2C)cc1CO (configuration not stated),-2.92
16,COCC1CN(c2ccncn2)Cc2cnn(CC3CCCC3)c21 (configuration not stated),4.83
17,Cc1ncc(C(=O)OCC2CCN(c3ccccc3)C2)s1 (configuration not stated),-16
18,CCC(C)NC(=O)NCc1cc2n(n1)CCCN(C1CCCCC1)C2 (configuration not stated),3.11
19,CCn1cc(CN2CCCN(C(=O)c3ccccc3OC)CC2)cn1,-11.4
20,Cc1nn(C)c(C)c1-c1ccc(=O)n(C(C)C(=O)NC2CC2)n1 (configuration not stated),0.0475
21,CN(CCNC(=O)c1cccnc1)S(C)(=O)=O,-0.102
22,CCN(CC1CN(Cc2nc(C3CC3)no2)CCO1)c1cccnn1 (configuration not stated),14.9
23,COc1ccc(CNC(=O)NC(C)(C(=O)O)c2ccco2)cc1F (configuration not stated),0.808

row,Compound,cytotoxicity at 10 µM [%]
1,CCc1c(NCc2ccc(F)cc2)cnn1CC(C)C,3.66
2,CNC(=O)CS(=O)(=O)Cc1ccc(OC)c(F)c1,-6.7
3,Cc1cc(C(=O)NCC(=O)NC(c2ncccc2C)C(C)C)c(C)o1 (configuration not stated),-9.6
4,Cc1nccc(C2(C)CCCNC2)n1 (configuration not stated),9.22
5,CCOc1ccc(CNC2CCCN(c3cccnn3)C2)cc1OC (configuration not stated),-3.92
6,O=S(=O)(N1CCCCC1)N1CCOC2(CCCC2)C1,-3.73
7,CNC(=O)[C@H]1C[C@H]2OCC[C@H]2N(CC2CC2)C1,4.17
8,CN(Cc1cccnc1)CC1CCCN1c1cccnn1 (configuration not stated),0.192
9,Cc1ncccc1C(=O)NCC(C)Oc1ccc(F)cc1 (configuration not stated),-4.08
10,CCOC(C(=O)N1CCn2c(nnc2C(C)C)C1)c1ccccc1 (configuration not stated),3.84
11,CC(C)CC1(C(=O)NCc2nncn2C2CC2)CCC1,-1.22
12,Cc1ncsc1C(=O)NCCNC(=O)c1cccs1,-8.83
13,O=C(CC1CCCC1)N1CCC2(CC1)[C@H](O)C[C@@H]2O,2.3
14,O=c1[nH]c(CCN2CCCC(Cn3cncn3)C2)nc2ccccc12 (configuration not stated),-8.62
15,Cc1nsc(NC(=O)NC2(CN3CCOCC3)CCCCC2)n1,-3.82
16,CCC(CC)(CNC(=O)OC(C)(C)C)NC(=O)C1CCOCC1,1.85
17,CCC1c2ccsc2CCN1C(=O)NCc1ccccn1 (configuration not stated),-4.51
18,COCCN(c1ccncc1)S(=O)(=O)c1cc(C)cc(F)c1,7.83
19,O=C(Nc1ccc(CCN2CCC(O)CC2)cc1)C1CCOCC1,-8.08
20,c1cncc(O[C@@H]2CC[C@H]3[C@H]2OCCN3C2CCCC2)c1,1.76
21,c1cncc(-c2noc(CNC3CCc4ncnn4C3)n2)c1 (configuration not stated),-5.57
22,CCN1C(=O)C(C#N)=C(C)/C(=C/C2=Cc3ccccc3OC2)C1=O,-40.9
23,COc1ccc(Cl)cc1CN1CC(n2cccn2)C1,-1.73

row,Compound,cytotoxicity at 10 µM [%]
1,CS(=O)(=O)N1CCC2(CC1)CC(NCc1ccccn1)c1ccccc12 (configuration not stated),-109
2,COC(=O)Cc1cccc(NC(=O)Cc2cc(C)[nH]n2)c1,-2.45
3,Cc1cnn(CC2CCCN2C(=O)Cc2c(C)noc2C)c1 (configuration not stated),0.983
4,COc1cc(C(=O)N2CCCS2(=O)=O)ccc1C,2.72
5,Cn1cccc1CN1CCc2ncnc(-c3cccnc3)c2CC1,9.03
6,CC(C)CN1C(=O)CC[C@H]2CN(Cc3ncc[nH]3)CC[C@H]21,-3.25
7,O=C1C(NCc2nnc3n2CCCC3)CCN1c1ccccc1 (configuration not stated),-11.2
8,CCOc1cccc2c1OCC(=O)N(c1ccc3c(c1)OCO3)C2,17.1
9,CCc1nccn1C1CCCN(C(=O)c2ccc3[nH]nnc3c2)C1 (configuration not stated),7.15
10,CCCn1cc(C(=O)n2nc(C)cc2C)c(S(=O)(=O)N2CCSCC2)n1,-10.1
11,COc1c(CNCC(O)c2ccc(C)cc2)c(C(C)C)nn1C (configuration not stated),-10.6
12,O=C1[C@H]2CN(CC3CC3)C[C@H]2CN1Cc1cccc(F)c1,5.56
13,O=C1C(Nc2nccn3cnnc23)CCN1c1cccc(Cl)c1 (configuration not stated),-1.7
14,CCc1nnc2n1CCN(CC(=O)Nc1cc(C)on1)C2,5.18
15,CC(C)(C)CC(=O)NCC(=O)NS(=O)(=O)c1cccnc1,-3.13
16,CC(CC(=O)NCCCn1cccn1)c1cccnc1 (configuration not stated),-1.66
17,Cc1nc(C)n(CC2CCCN2Cc2ccn(-c3ccccc3)n2)n1 (configuration not stated),-5.01
18,CO[C@H]1CCN(C(=O)Cc2ccc(F)cc2)[C@H]1Cc1ccncc1,5.55
19,O=C(C1CCCCN1Cc1nccn1CC(F)(F)F)N1CCCC1 (configuration not stated),14.2
20,COCCOC1CCN(C(C(=O)O)c2ccc(OC)c(F)c2)CC1 (configuration not stated),7.42
21,O=S(=O)(c1ccc(Cl)cc1)N1C[C@@H]2CCN[C@@H]2C1,-1.89
22,CC(C)CC(NCc1cccs1)c1ccccn1 (configuration not stated),3.46
23,O=C(NC1CCN(c2cc(-n3ccnc3)ncn2)CC1)c1ccncc1,5.94

row,Compound,cytotoxicity at 10 µM [%]
1,COc1cccc(CN(C)Cc2c(C)noc2C)c1OC,8.82
2,CC(=O)N[C@@H]1CN(C(=O)c2ccc[nH]2)C[C@H]1c1ccc(C)o1,5.16
3,COCCN1CCC(CNC(=O)C2(c3cccc(C)c3)CC2)CC1,-1.88
4,c1cnn(C2CN(Cc3nc(-c4ccsc4)no3)C2)c1,-12.2
5,CN(Cc1ccc2c(c1)OCO2)C(=O)c1ccn(C)c(=O)c1,3.01
6,CN1CCc2onc(Cn3cccc3)c2C1,7.25
7,CCCn1cc(C(=O)NCCc2ccc3c(c2)OCO3)c(C)n1,96.3
8,Cc1nn(C)cc1CN1CCCCCC1c1ccc(Cl)cc1 (configuration not stated),4.93
9,Cc1cc(N2CCCN(c3nc(C)nc(C)c3C)CC2)ccn1,-13.1
10,c1cncc(COC[C@H]2CC[C@H]3[C@H](CCN3Cc3cccs3)O2)c1,3.45
11,CCOCc1ccccc1NC(=O)NC1CCN(C2CCCC2)C1 (configuration not stated),9.42
12,O=C(NC1CCC2(CCC(=O)N2CC2CC2)CC1)c1cnccn1 (configuration not stated),0.729
13,c1cnn(C2CN(CCCOc3ccc4c(c3)OCO4)C2)c1,-4.73
14,CCNC(=O)N1CCC(c2ccccc2)C1 (configuration not stated),-3.57
15,CC(O)CN1CCN(Cc2coc(-c3ccccc3Cl)n2)CC1 (configuration not stated),-4.73
16,Cc1nn2cnnc2c(C)c1CCC(=O)Nc1nc2c(s1)CCC2,-0.674
17,CCOC(=O)N1CCN(C(=O)c2cc(-c3ccccc3F)on2)CC1,1.14
18,COc1cccc(C(=O)N2CCN(CC(O)c3ccccc3)CC2)c1 (configuration not stated),-46.7
19,CCOCCOCc1cccc(CNc2cncc(-n3cccn3)n2)c1,7.74
20,CN(C)CC1CN(Cc2nc(-c3ccccn3)no2)CCO1 (configuration not stated),-5.8
